UPR XBP1 act = activators of adaptive arm of unfolded protein response (XBP1); 0.33% of 330,000 active; activation, % at 20 µM; AID 463104; CHO-XBP1 luciferase reporter, IRE1-XBP1 UPR activation, luminescence; percent of tunicamycin response, DMSO as zero;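 active = versus positive control, 20 µM dose yields 30% or more activation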;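 also: 100% = tunicamycin at 10 µg/mL and 0% = DMSO only wells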
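Assay system: IRE1-XBP1 luciferase reporter CHO line. Input: 1000 cells/well. Buffer or medium: F12 with 10% serum. Doses: 20 µM, 1% DMSO. Times: overnight seeding at 37 °C, 6 h compound treatment at 37 °C. Technique: Steady-Glo luciferase glow luminescence, 10 min after reagent addition.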
697 NFkB inh = inhibitors of the PMA/ionomycin-induced NF-kB reporter in 697 B cells. 697 B-cell NF-kB luciferase reporter, 16 h. inhibition, % at 4 µM. 0.33% of 330,000 active; in the data active = inhibition above about 35%
CHOP inh = CHOP inhibition in unfolded protein response; CHO-K1 CHOP-promoter luciferase, tunicamycin-induced, 15-18 h; 3.8% of 220,000 active; inhibition, % at 10 µM;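 active = compounds that reduced the stress-induced luciferase reporter signal by more than about 70% of percent inhibition, limit read from the data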;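 also: 0% = tunicamycin plus vehicle and 100% = wells without tunicamycin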
Jurkat NFkB inh = lowers PMA/ionomycin-induced NF-kB signal in Jurkat cells | PMA/ionomycin-induced NF-kB luciferase reporter, luminescence | inhibition, % at 4 µM | 0.53% of 330,000 active | AID 435003; in the data active = inhibition above about 50%
UPR CHOP act = activators of apoptotic arm of unfolded protein response (CHOP) | CHO-CHOP luciferase reporter, UPR activation, luminescence; percent of tunicamycin response over DMSO baseline | activation, % at 10 µM | 0.34% of 330,000 active | AID 449763;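 active = at 10 µM dose, activation of 40% or more, normalized to positive control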;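 also: 100% = tunicamycin at 10 µg/mL and 0% = DMSO alone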
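Dosing – one dose, 10 µM in 0.5% DMSO · System – CHO-CHOP cells, stable luciferase reporter of PERK-eIF2a-CHOP signalling · Input – 500 cells/well · Control set – tunicamycin 10 µg/mL final as positive, DMSO-only wells as negative · Timing – 6 h compound treatment, 37 °C · Measure – % activation vs tunicamycin · Technique – luminescence read with Steady-Glo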
697 NFkB conf = lowers PMA/ionomycin-induced NF-kB signal in 697 B cells | shares compounds with 697 NFkB inh | 697 B-cell NF-kB luciferase, 16 h | inhibition, % at 4 µM | 35% of 2,000 active | AID 449746; in the data active = inhibition mostly above about 28%, no sharp cut-off; inactive = mostly below about 22%
UPR CHOP confirm = confirmation of apoptotic unfolded protein response (CHOP) activators | shares compounds with UPR CHOP act | CHO-CHOP cells, CHOP-luciferase reporter luminescence; percent of tunicamycin response, DMSO as zero | activation, % at 10 µM | 64% of 1,000 active | AID 463112; in the data active = activation above about 33%;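 also: 0% = DMSO wells and 100% = tunicamycin 10 µg/mL wells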
XBP1 UPR conf = adaptive UPR (XBP1) activation, confirmed; AID 485299; 63% of 1,000 active; activation, % at 20 µM; shares compounds with UPR XBP1 act; CHO-XBP1 IRE1-XBP1 luciferase reporter, luminescence;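 active = reporter signal at least 30% of the positive control's activation in two or more of four replicate wells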;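 also: plate controls were DMSO negative control for no effect and tunicamycin 10 µg/mL positive control for full effect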
The depositor's hits bear a star; . = no result shown. This excerpt belongs to a sample that is enriched for hits.

SMILES	UPR XBP1 act	697 NFkB inh	CHOP inh	Jurkat NFkB inh	UPR CHOP act	UPR CHOP confirm	others
COC(=O)C1=C(c2cc3ccccc3o2)C[C@@H]2CC[C@H]1N2C(=O)NCc1ccco1	-2	35	.	11	2	.
COC(=O)C1=C(c2ccc(C(C)=O)cc2)C[C@@H]2CC[C@H]1N2C(=O)NC(C)C	-1	17	.	13	0	.
CCCCCc1nc2ccccc2c(=O)n1-c1ccccc1[N+](=O)[O-]	-3	2	-4	8	2	.
CCN(CC)c1ccc(N=Cc2c(O)n(-c3ccc(Cl)cc3)c(=O)[nH]c2=O)cc1	167*	-31	48	-8	31	.	XBP1 UPR conf=48*
CCCCCc1nc2c(c(=O)c3ccccc3n2C)c(=O)n1C1CCCCCC1	61*	7	103*	9	12	.	XBP1 UPR conf=46*
N=Cc1c(O)n(-c2cccc(Cl)c2)c(=O)[nH]c1=O	-2	29	19	-3	40*	-1
Cc1nc2ccccc2c(=O)n1-c1cc([N+](=O)[O-])cc([N+](=O)[O-])c1	-5	3	.	-12	0	.
C=CCOC(=O)COc1cc(C)cc2oc(=O)c3c(c12)CCC3	-2	40*	11	13	-2	.	697 NFkB conf=32*
CC(C)N1CC=C(c2c[nH]c3ccccc23)CC1	48*	-33	25	16	-4	.	XBP1 UPR conf=0
COc1ccc(C(c2ccc(OC)cc2)C(Cl)(Cl)Cl)cc1	1	-2	.	14	4	.
CCc1ccc(N2C(=O)NC(=O)/C(=C\C=C\c3ccco3)C2=O)cc1	-4	4	108*	6	167*	229*
O=C1NC(=S)NC(=O)C1=Cc1ccc(Br)s1	-5	-3	.	-18	72*	119*
Cn1c(=O)cc(OCCCC(=O)N2CCC3(CC2)OCCO3)c2ccccc21	-1	14	-25	1	0	.
Cc1ccc(Oc2cc(NN3CCCCC3)c([N+](=O)[O-])cc2[N+](=O)[O-])c([N+](=O)[O-])c1	-4	14	.	8	1	.
Cc1ccc(N2C(=O)NC(=O)/C(=C/C=C/c3ccco3)C2=O)cc1	-4	-24	101*	-3	168*	119*
CCCCN1C(=O)/C(=C/C=C/c2ccco2)C(=O)NC1=S	.	.	-30	.	.	.
C=C1C(=O)O[C@@H]2C[C@@H](C)[C@H]3C=CC(=O)[C@]3(O)C[C@@H]12	-4	-177	-20	30	61*	24
Cc1cccc(-n2c(/C=C/c3ccc([N+](=O)[O-])o3)nc3ccccc3c2=O)c1	12	-29	-85	25	43*	37*
COC(=O)C1=C(c2ccc(OC)c(OC)c2)C[C@@H]2CC[C@H]1N2C(=O)NCCCOC(C)C	1	1	.	0	1	.
CSc1ncc(/C=C2/C(=O)NC(=O)N(c3ccc(C)cc3)C2=O)cn1	-3	5	-4	0	-1	.
CCCCCC(=O)N[C@@H](c1ccccc1)[C@@H](O)C(=O)O[C@H]1C[C@@]2(O)[C@@H](OC(=O)c3ccccc3)C3[C@](C)(C(=O)[C@H](O)C(=C1C)C2(C)C)[C@@H](OC1OCC(O)C(O)C1O)C[C@H]1OC[C@@]31OC(C)=O (some centres not stated)	-3	-20	.	41	-4	.
O=C1NC(=O)N(c2ccccc2)C(=O)/C1=C\C=C\c1ccccc1	-1	-96	81*	17	175*	63*
Cn1c(=O)cc(OCC(=O)N2CCC3(CC2)OCCO3)c2ccccc21	9	42*	3	15	2	.	697 NFkB conf=40*
Ic1ccccc1CN[C@@H]1C2CCN(CC2)[C@@H]1C(c1ccccc1)c1ccccc1	2	-30	.	15	4	.

Screening data: PubChem, several laboratories
